Measurements from ChEMBL document CHEMBL3259600, “Synthesis and biological evaluation of some new pyrazoline substituted benzenesulfonylurea/thiourea derivatives as anti-hyperglycaemic agents and aldose reductase inhibitors” (Eur J Med Chem, 2014).

Experiments:
[1] = test system: Rattus norvegicus; assay: Antihyperglycemic activity in glucose-fed hyperglycaemic Wistar albino rat assessed as inhibition of postprandial hyperglycemia at 0.05 mM/kg, po administered via gavage 30 mins prior to glucose challenge measured 60 mins after glucose load; type: functional; set-up: scale not given: the % may be the effect or the level left
Summary of the method: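 Rats fasted at least 16 h with water available, groups of six. Vehicle 1% w/v CMC in distilled water, 10 ml/kg, given orally. Glucose load 3 g/kg 30 min after treatment. Retro-orbital blood sampled just before and 60 min after the load. Glucose tolerance by AUC, percent activity from AUC against vehicle group, Dunnett's test.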

[2] = molecular target: Aldo-keto reductase family 1 member B1 (Rattus norvegicus, UniProt P07943); assay: Inhibition of aldose reductase in rat lens by spectrophotometer analysis
Summary of the method: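 Crude enzyme from rat lens homogenized in 9 volumes 100 mM potassium phosphate pH 6.2, spun 15,000 × g for 30 min at 4 °C, supernatant used. Assay in 50 mM potassium phosphate pH 6.2 with 0.4 M lithium sulphate, 5 mM β-mercaptoethanol, 10 mM DL-glyceraldehyde, 0.1 mM NADPH, at 37 °C. DMSO-dissolved compound preincubated 5 min, reaction started with NADPH, read spectrophotometrically, triplicate. IC50 by non-linear regression of % inhibition vs log concentration.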

[3] = Retardation factor of the compound using toulene-ethyl acetate-formic acid at ratio of 5:4:1 as solvent system by thin layer chromatography; type: physicochemical
[4] = Retardation factor of the compound using chloroform-acetone at ratio of 9:1 as solvent system by thin layer chromatography; type: physicochemical
[5] = Retardation factor of the compound using chloroform-acetone at ratio of 8:2 as solvent system by thin layer chromatography; type: physicochemical

SMILES	IC50 ([2]; read-out: IC50) [nM]	Rf [3]	Rf [4]	IC50 [2]	Rf [5]	Activity [1] [%]
Cc1ccc(C2CC(c3ccc(N(C)C)cc3)=NN2c2ccc(S(=O)(=O)NC(=S)NCc3ccccc3)cc2)cc1 (centres undefined)	69.9	–	0.9	–	–	21.7
CN(C)c1ccc(C2=NN(c3ccc(S(=O)(=O)NC(=S)NC4CCCCC4)cc3)C(c3ccccc3)C2)cc1 (centres undefined)	17.8	0.97	–	–	–	2.7
CCCCNC(=S)NS(=O)(=O)c1ccc(N2N=C(c3ccc(N(C)C)cc3)CC2c2ccc(OC)cc2)cc1 (centres undefined)	–	0.9	–	–	–	17.2
CCCCNC(=S)NS(=O)(=O)c1ccc(N2N=C(c3ccc(N(C)C)cc3)CC2c2ccc(Cl)cc2)cc1 (centres undefined)	17.5	0.66	–	–	–	18.9
COc1ccc(C2CC(c3ccc(N(C)C)cc3)=NN2c2ccc(S(=O)(=O)NC(=S)NCc3ccccc3)cc2)cc1 (centres undefined)	–	0.65	–	–	–	11.7
COc1ccc(C2CC(c3ccc(N(C)C)cc3)=NN2c2ccc(S(=O)(=O)NC(=O)NCc3ccccc3)cc2)cc1OC (centres undefined)	–	0.56	–	–	–	18
CCCCNC(=S)NS(=O)(=O)c1ccc(N2N=C(c3ccc(N(C)C)cc3)CC2c2ccccc2)cc1 (centres undefined)	43	0.88	–	–	–	10.5
CN(C)c1ccc(C2=NN(c3ccc(S(=O)(=O)NC(=S)NCc4ccccc4)cc3)C(c3ccc(Cl)cc3)C2)cc1 (centres undefined)	–	0.87	–	–	–	4.2
COc1cc(C2CC(c3ccc(N(C)C)cc3)=NN2c2ccc(S(=O)(=O)NC(=O)NCc3ccccc3)cc2)cc(OC)c1OC (centres undefined)	–	–	0.83	–	–	29.3
COc1cc(C2CC(c3ccc(N(C)C)cc3)=NN2c2ccc(S(=O)(=O)NC(=S)NCc3ccccc3)cc2)cc(OC)c1OC (centres undefined)	–	0.92	–	–	–	28.6
Cc1ccc(S(=O)(=O)NC(=O)NN2CC3CCCC3C2)cc1 (centres undefined) [GLICLAZIDE]	–	–	–	–	–	25.4

Further lines, with some results ahead:

IC50 ([2]; read-out: IC50) [nM]	Rf [3]	Rf [4]	IC50 [2]	Rf [5]	SMILES	Activity [1] [%]
90.1	0.88	–	–	–	CN(C)c1ccc(C2=NN(c3ccc(S(=O)(=O)NC(=S)NCc4ccccc4)cc3)C(c3ccccc3)C2)cc1 (centres undefined)	24.2
–	0.7	–	Not Active	–	COc1ccc(C2CC(c3ccc(N(C)C)cc3)=NN2c2ccc(S(=O)(=O)NC(=O)NCc3ccccc3)cc2)cc1 (centres undefined)	17.5
–	0.85	–	Not Active	–	CN(C)c1ccc(C2=NN(c3ccc(S(=O)(=O)NC(=O)NCc4ccccc4)cc3)C(c3ccccc3)C2)cc1 (centres undefined)	15.5
–	–	–	–	0.88	Cc1ccc(C2CC(c3ccc(N(C)C)cc3)=NN2c2ccc(S(=O)(=O)NC(=O)NCc3ccccc3)cc2)cc1 (centres undefined)	12
–	0.78	–	–	–	CN(C)c1ccc(C2=NN(c3ccc(S(=O)(=O)NC(=O)NCc4ccccc4)cc3)C(c3ccc(Cl)cc3)C2)cc1 (centres undefined)	6.7
85	0.75	–	–	–	CN(C)c1ccc(C2=NN(c3ccc(S(=O)(=O)NC(=S)NCc4ccccc4)cc3)C(c3ccccc3Cl)C2)cc1 (centres undefined)	15.3
–	0.79	–	Not Active	–	CN(C)c1ccc(C2=NN(c3ccc(S(=O)(=O)NC(=O)NCc4ccccc4)cc3)C(c3ccccc3Cl)C2)cc1 (centres undefined)	4.7
